# High-throughput results (PubChem BioAssay)
# MLLE-PAM2 inh: inhibitors of microRNA-mediated deadenylation, human PABP1 MLLE binding; GST-MLLE / FITC-PAM2 fluorescence polarization; inhibition, % at 20 µM; 360,000 tested, 0.36% active; AID 588489; in the data active = inhibition above about 35%, passing the limit was not always enough;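 also: plate controls were DMSO wells with GST-MLLE for no effect and wells lacking GST-MLLE protein for full effect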
# IMP-1 inhibitor: blocks Pseudomonas aeruginosa IMP-1 metallo-beta-lactamase; purified IMP-1, nitrocefin hydrolysis, epi-absorbance fluorescence; inhibition, % at 5.6 µM; 290,000 tested, 0.45% active; AID 1556;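 active = inhibition above the mean plus 3 SD of all compounds in the same screening run, cut at about 4.5% in these data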;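 also: 0% = IMP-1 with DMSO and 100% = DMSO wells lacking enzyme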
#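 system = purified recombinant IMP-1 beta-lactamase | amount = 0.2 nM IMP-1, as dispensed | medium = HEPES buffer pH 7.1 with ZnSO4 and Brij 35 | times = 25 °C, 15 min preincubation, 25 min reaction | detection = plate fluorescence quenching by hydrolysis product, ex 480/em 530 nm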
# VIM-2 inh: blocks Pseudomonas aeruginosa VIM-2 metallo-beta-lactamase. purified VIM-2, nitrocefin hydrolysis, epi-absorbance fluorescence. inhibition, % at 5.6 µM. 290,000 tested, 0.89% active. AID 1527;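 active = inhibition above the mean of all tested compounds plus 3 SD, cutoff set per screening run, cut at about 7.5% in these data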;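 also: red hydrolysis product quenches plate fluorescence so inhibitors raise well fluorescence; 0% = enzyme with DMSO and 100% = DMSO without enzyme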
# PABP FP inh: blocks human PABP binding to poly(A) RNA; P11940; fluorescence polarization; calls only at 35 µM; 290,000 tested, 1% active;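 also: calls also rest on retests at 20 µM and on dose response follow-up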
# eIF4H inh: inhibitors of RNA binding by human eIF4H. Q15056. eIF4H fluorescence polarization binding assay. inhibition, % at 35 µM. 290,000 tested, 0.94% active;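 also: calls also rest on retests at 20 µM and on dose response follow-up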
# * hit, by the source's call; i = inactive; ? = inconclusive; . = not tested or not shown; + = active, no number. Shown are actives, neighbours in structure and some others; about 2.2% of the full set was active somewhere. Unless noted, no rule for the calls is given here.
SMILES,MLLE-PAM2 inh,IMP-1 inhibitor,VIM-2 inh,PABP FP inh,eIF4H inh
CCN(CC)c1ccc(C=N/C(C#N)=C(\N)C#N)cc1,-90.7,-0.6,-3.6,+,?
O=[n+]1c2c(n([O-])c3cc(F)c(F)cc31)CCCC2,16.4,-3.7,-3.2,i,65.6*
Cc1cccc(-n2c(C)n[nH]c2=S)c1,11.1,-2.3,8.0*,i,-1.1
COC(=O)C1=C(O)/C(=C\c2ccc(O)c(OC)c2)N=C1C,-34.8,-2.8,-3.6,+,56.2*
Cn1cc(-c2nnc(-c3ccccc3)o2)c2ccccc21,4.6,4.9*,-0.1,i,-13.8
CCn1nccc1C(=O)Nc1cc(Cl)ccc1Cl,-2.1,-0.2,0.5,i,3.5
COc1ccc(-c2cc(C(=O)Nc3cc(Br)ccc3O)no2)cc1,-18.9,52.4*,0.0,i,-21.6
CSC1=NSC2=NC(=O)/C(=C/c3coc4ccccc4c3=O)C(=N)N12,i,0.3,-0.2,i,?
O=C(CC(C(=O)c1ccccc1)c1ccccc1)c1ccccc1 (stereo not drawn),4.7,.,.,.,.
COc1cnc(SC)nc1Nc1ccc(C#N)cc1,10.7,-2.9,9.1*,i,5.8
O=C(NC1=NCCS1)c1ccccc1Cl,9.5,-1.9,-0.1,i,7.0
CN1CCN(C(=O)c2cc3c(=O)n4ccccc4nc3s2)CC1,-12.4,-0.2,7.9*,i,-4.2
Cc1ccccc1C(=O)Nc1nnc(S(=O)(=O)N(C)Cc2ccco2)s1,8.4,-3.0,9.8*,i,0.5
Cc1ccc2nc(/C(C#N)=C\c3ccc(Oc4ccc(C(F)(F)F)cc4[N+](=O)[O-])cc3)[nH]c2c1,-9.5,0.7,-1.1,+,76.0*
O=[N+]([O-])c1ccccc1C1Nc2cccc3cccc(c23)N1,22.4,0.0,-3.2,i,52.8
c1csc(C2Nc3cccc4cccc(c34)N2)c1,40.5*,0.7,1.8,?,?
Fc1cccc(NC(=S)Nc2cccnc2)c1,42.5*,-0.8,-1.4,i,-0.2
Cc1ccc(NS(=O)(=O)c2ccc(C)c(C(=O)Nc3ccc(S(=O)(=O)Nc4onc(C)c4C)cc3)c2)cc1,-3.5,.,.,.,.
COc1ccc(-n2cnnc2SCC(=O)Nc2cc(C)on2)cc1,-6.2,-1.3,-0.7,+,63.4*
Cn1c2ccccc2c2nnc(SCC(N)=O)nc21,5.4,-2.9,8.0*,i,8.1
Cc1cc(Cl)ccc1NC(=S)Nc1cccnc1,38.5*,-2.6,-4.6,i,1.1
Cc1cc(N2CCN(c3ccccc3)CC2)n2c(n1)nc1ccccc12,-30.6,-3.6,10.9*,i,-4.4
CS(=O)(=O)Nc1ccc(C(=O)NCCSCc2ccco2)cc1,24.8,-4.3,-3.4,i,-11.0
CC(=O)c1ccc(S(=O)(=O)N2CCN(C(=O)c3cccc(S(=O)(=O)N4CC(C)OC(C)C4)c3)CC2)cc1 (stereo not drawn),21.1,.,.,.,.
O=C(N/N=C/c1ccc([N+](=O)[O-])o1)C1CCCC1,12.5,-1.1,-0.5,i,23.1
SMILES,MLLE-PAM2 inh,IMP-1 inhibitor,VIM-2 inh,PABP FP inh,eIF4H inh
CC(=O)Nc1ccc(C(=O)NNC(=O)c2cccc(C)c2)cc1,6.9,-0.1,-2.3,i,-9.4
c1ccc(CSc2nnc3c(n2)OC(c2ccco2)Nc2ccccc2-3)cc1 (stereo not drawn),8.9,-1.7,-3.5,i,4.0*
COc1ccc(-c2cc(=O)oc3c(C)c(OCC(=O)Nc4cccnc4)ccc23)cc1,-8.8,6.7*,0.1,i,-38.6
Cn1nc(-c2ccccc2)c2cc(C(=O)O)sc21,12.3,-0.2,1.0,i,-2.4
Cc1cc[n+](CC(=O)c2ccc(NC(=O)c3ccccc3)cc2)cc1,16.4,-2.4,-0.4,i,1.9
Cc1ccc2ccc3cccnc3c2n1,15.4,-26.6,9.5*,.,.
COC(=O)CSc1nc(C)cc(Oc2ccccc2)n1,4.3,-1.3,-3.2,i,-4.2
CCCCN(C=O)c1c(CC)nc2ccc(C(=O)NCCN(C)C)cn12,-5.7,.,.,.,.
O=C1c2ccccc2C(=O)c2c1cccc2N1CCCC1,26.1,0.7,4.3,i,34.4
COc1ccc(C(C)N2CC34C=CC(O3)C(C(=O)O)C4C2=O)cc1 (stereo not drawn),17.4,-2.5,-0.2,i,-3.9
C#CCOCCOCCOCCNc1nc(N2CCN(C(=O)[C@H](Cc3ccc(O)cc3)n3cc([C@@H](N)CC(C)C)nn3)CC2)nc(N2CCN(C(=O)[C@H](Cc3ccc(O)cc3)n3cc([C@@H](N)CC(C)C)nn3)CC2)n1,.,12.9*,2.0,?,9.9
N/C(=N\OC(=O)c1ccccc1Br)c1ccc([N+](=O)[O-])cc1,-4.3,11.6*,-2.1,i,2.4
